Fewer inactive variants are shown than the library holds.
B1: tRNA (parent)
chain: GUUCCGUUGGCGUAAUGGUAACGCGUCUCCCUCCUAAGGAGAAGACUGCGGGUUCGAGUCCCGUACGGAACG

Variants of: B1
Test: yeast fitness relative to wild type (ratio to wild type); higher = fitter; tRNA-Arg(CCU), competitive growth, 37 C, YPD
In short: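 The tRNA-Arg(CCU) gene variants were made by chemical synthesis with a 3% per-site mutation rate at 69 sites and inserted at the native genomic locus of Saccharomyces cerevisiae. After pooling, the strains were competed in YPD at 37°C for 24 hours in six parallel replicates. Gene amplicons from the start population and each end population were read by 100-nucleotide paired-end sequencing, and Darwinian fitness relative to wild type was taken from genotype frequency changes. Genotypes needed ≥ 100 starting reads, and estimates < 0.5 were set to 0.5.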

C24G C30A G44C U47C U59A and C24G C34U U35A A42C C66A cannot be ordered by yeast fitness: no more than 0.5 for the first, no more than 0.5 for the second.

Going from C24G A45G G51C U54A G56C to C24G A37G, the yeast fitness rises from no more than 0.5 to 0.612.

First: C24G A37C
Second: C24G C31U A43G A45C U64A
The yeast fitness of the first is higher: 0.563 for the first, no more than 0.5 for the second.

First: C24G C29A A40G G50C
Second: C24U A37G G63C C66U
The yeast fitness of the first is lower: no more than 0.5 for the first, 0.581 for the second.

Compared with C24G C27U C33U A45G G50C G68A, C24G G25C A45G is higher in yeast fitness: no more than 0.5 for the first, 0.512 for the second.

Compared with C24G U26A C46A C62U, C24G C33A C62A is lower in yeast fitness: 0.578 for the first, no more than 0.5 for the second.

Going from C24G U53G U54A G58C to C24G C33G A36C A37C A42C A45G A65U, the yeast fitness falls from 0.552 to no more than 0.5.

Going from C24G C27U C33U G48A G50C G68A to C24G C30G A70G, the yeast fitness rises from no more than 0.5 to 0.638.

C24U A37G G39A G48C G68U and C24G C27G A45C cannot be ordered by yeast fitness: no more than 0.5 for the first, no more than 0.5 for the second.

Compared with C24G U26G C34A A36C, C24G G56A is higher in yeast fitness: no more than 0.5 for the first, 0.618 for the second.

Going from C24G C33U C60G to C24G C27G C60U, the yeast fitness rises from 0.519 to 0.8.

Going from C24G U26C C31U U54C to C24A U59G C66U A70C, the yeast fitness falls from 0.934 to 0.529.

Compared with C24G C27U G52C, C24G A43C C62U A65G is lower in yeast fitness: 0.566 for the first, no more than 0.5 for the second.

First: C24G C33G A36C A37C A42C C60U G67U
Second: C24G A69U
The yeast fitness of the first is lower: no more than 0.5 for the first, 0.658 for the second.

Going from C24G A69G to C24G G67U, the yeast fitness falls from 0.503 to no more than 0.5.

First: C24G G67C
Second: C24G G67A
The yeast fitness of the first is higher: 0.622 for the first, 0.594 for the second.

C24G C27A A45C C62G and C24U A37G G39A G48C A69C cannot be ordered by yeast fitness: no more than 0.5 for the first, no more than 0.5 for the second.

C24G A37C U59C C62U G68U and C24G C34G G38C C62G A69C cannot be ordered by yeast fitness: no more than 0.5 for the first, no more than 0.5 for the second.

Going from C24G G25A A36C G67U to C24G C66G, the yeast fitness rises from no more than 0.5 to 0.691.

Going from C24G C66U to C24G C49A U53A G67A, the yeast fitness falls from 0.533 to no more than 0.5.

C24G U26A A37G G48A and C24G A43G U47A U53A G68C cannot be ordered by yeast fitness: no more than 0.5 for the first, no more than 0.5 for the second.

Going from C24G A36G to C24G C60G A70G, the yeast fitness falls from 0.557 to no more than 0.5.

First: C24G A42G A69U
Second: C24G
The yeast fitness of the first is lower: no more than 0.5 for the first, 0.609 for the second.

Going from C24U to C24A U64G, the yeast fitness falls from 0.983 to 0.68.

Compared with C24A U64A, C24G A43C is lower in yeast fitness: 0.622 for the first, 0.543 for the second.

Compared with C24G A43U, C24G C61U is lower in yeast fitness: 0.703 for the first, 0.59 for the second.

Going from C24G G44C G58C to C24G C60U A69C, the yeast fitness falls from 0.547 to no more than 0.5.

Compared with C24U A37U G41C A70C, C24G U47A is higher in yeast fitness: no more than 0.5 for the first, 0.57 for the second.

Going from C24G U47C to C24G U47G, the yeast fitness falls from 0.688 to no more than 0.5.

First: C24G A70U
Second: C24G U47C G68C A70C
The yeast fitness of the first is higher: 0.639 for the first, no more than 0.5 for the second.

C24G C27U C29G C34G A36G A43U and C24G C29A A43U cannot be ordered by yeast fitness: no more than 0.5 for the first, no more than 0.5 for the second.

Compared with C24G G39C, C24G C33U C62A A70G is lower in yeast fitness: 0.608 for the first, no more than 0.5 for the second.

Compared with C24G C33U A65U, C24G C49G is higher in yeast fitness: no more than 0.5 for the first, 0.544 for the second.

First: C24G C49U
Second: C24G G25C C30G U32C A57G
The yeast fitness of the first is higher: 0.576 for the first, no more than 0.5 for the second.

C24G C30U C34U and C24G G39C A45G U54A C55U cannot be ordered by yeast fitness: no more than 0.5 for the first, no more than 0.5 for the second.

C24G C30U C34U C55A and C24G A57G A70G cannot be ordered by yeast fitness: no more than 0.5 for the first, no more than 0.5 for the second.

C24G U54A A65U C66U and C24G G56A A57C cannot be ordered by yeast fitness: no more than 0.5 for the first, no more than 0.5 for the second.

Going from C24G U32A A43G G50A A65C to C24G C30A U47C, the yeast fitness rises from no more than 0.5 to 0.586.

C24G A40U G67C and C24G A36G A40C C55G G63C cannot be ordered by yeast fitness: no more than 0.5 for the first, no more than 0.5 for the second.

Compared with C24G A65G, C24G A57U A69C is lower in yeast fitness: 0.703 for the first, no more than 0.5 for the second.

Compared with C24G G25A C31G A57U, C24G A42C A70U is higher in yeast fitness: 0.532 for the first, 0.616 for the second.

First: C24G C60U G68A
Second: C24G C30U C49G
The yeast fitness of the first is higher: 0.789 for the first, 0.664 for the second.

From the RNAGym collection of RNA variant scans (doi:10.1126/science.aae0568)
